Source: PMC3072167 (Bioorganic & medicinal chemistry letters, 2011)
Entries after “also recorded” stand apart in the source; their conditions may differ.

Experiments:
[1] = target: chymotrypsin-like (ChT-L) activities of the 20S proteasome (Homo sapiens, UniProt P28074); experiment: Inhibition of chymotrypsin-like; format: biochemical; conditions: qualitative statements in text
HeLa Ub^G76V-GFP cells = experiment: Cell based proteasome assay: accumulation of UbG76V-GFP; conditions: 7.5 uM for 24 hours; fluorescence microscope
Outline: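 HeLa cells stably expressing UbG76V-GFP, seeded at 10,000 cells per well in growth medium, were cultured with test compound (7.5 uM) for 24 hours. Intracellular UbG76V-GFP accumulation was recorded as green fluorescence by fluorescence microscopy.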

[2] = target: chymotrypsin-like activity of the proteasome (Homo sapiens, UniProt P28074); experiment: Enzyme kinetic study; format: biochemical
Outline: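 The 20S proteasome chymotrypsin-like activity was measured across a range of Suc-Leu-Leu-Val-Tyr-AMC concentrations, with or without 2 μM or 4 μM test compound. Cleaved substrate was read as fluorescence units, and reaction rates were plotted as Lineweaver-Burk plots to derive Km and Vmax. Each point is the average of two independent experiments.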

Structure (SMILES) | Inhibition of the chymotrypsin-like activity of the 20S proteasome, in words [1] | also measured
COC(=O)CC[C@@H](C)[C@H]1CC[C@H]2[C@@H]3CC[C@@H]4C[C@H](O)CC[C@]4(C)[C@H]3CC[C@]12C [Compound 1] | loss of inhibitory activity | 
CCOC(=O)CC[C@@H](C)[C@H]1CC[C@H]2[C@@H]3CC[C@@H]4C[C@H](O)CC[C@]4(C)[C@H]3CC[C@]12C [Compound 2] | loss of inhibitory activity | 
C[C@H](CCC(=O)O)[C@H]1CC[C@H]2[C@@H]3CC[C@@H]4C[C@H](OC(=O)CCCCCC(=O)O)CC[C@]4(C)[C@H]3CC[C@]12C [Compound 8] | did not inhibit | 
C[C@H](CCC(=O)O)[C@H]1CC[C@H]2[C@@H]3CC[C@@H]4C[C@H](OC(=O)CC5(CC(=O)O)CCCC5)CC[C@]4(C)[C@H]3CC[C@]12C [Compound 10] |  | Accumulation of Ub^G76V-GFP (green fluorescence) in cells (HeLa Ub^G76V-GFP cells): resulted in accumulation of Ub^G76V-GFP; also recorded: inhibited the proteasome; Mode of proteasome inhibition ([2]; Lineweaver-Burk plot, 2 μM and 4 μM compound, substrate Suc-Leu-Leu-Val-Tyr-AMC): noncompetitive inhibitor; Effect on Michaelis-Menten constant (Km) of the substrate ([2]; compound at 2 μM and 4 μM): without affecting; Effect on maximum reaction rate (Vmax) of the proteasomal activity ([2]; compound at 2 μM and 4 μM): reduced
COC(=O)CC[C@@H](C)[C@H]1CC[C@H]2[C@@H]3CC[C@@H]4C[C@H](OC(=O)Cc5cccc(CC(=O)O)c5)CC[C@]4(C)[C@H]3CC[C@]12C [Compound 15] | lost the inhibitory activity; also recorded: loss of inhibitory activity | 
COC(=O)CC[C@@H](C)[C@H]1CC[C@H]2[C@@H]3CC[C@@H]4C[C@H](OC(=O)CCCCCC(=O)O)CC[C@]4(C)[C@H]3CC[C@]12C [Compound 16] | loss of inhibitory activity | 
CCOC(=O)CC[C@@H](C)[C@H]1CC[C@H]2[C@@H]3CC[C@@H]4C[C@H](OC(=O)CCCCCC(=O)O)CC[C@]4(C)[C@H]3CC[C@]12C [Compound 17] | loss of inhibitory activity | 
CC1(C)C=C2[C@H]3CC[C@@H]4[C@@]5(C)CCC(=O)C(C)(C)[C@@H]5CC[C@@]4(C)[C@]3(C)CC[C@@]2(C(=O)O)CC1 [moronic acid, reference compound] | only LA inhibited | 
C[C@H]1[C@H](C)CC[C@]2(C(=O)O)CC[C@]3(C)C(=CC[C@@H]4[C@@]5(C)CC[C@H](O)C(C)(C)[C@@H]5CC[C@]43C)[C@H]12 [ursolic acid, reference compound] | only LA inhibited | 
